An excerpt weighted towards active compounds, which were near 2% of everything screened.
SR-BI DiI inh = inhibitors of SR-BI mediated HDL lipid uptake, primary screen, ldlA[mSR-BI] cells, fluorescence, single point; inhibition, % at 12.5 µM; 320,000 tested, 0.96% active; Scavenger receptor class B member 1 (Mus musculus), Q61009; ldlA[mSR-BI] CHO cells, DiI-HDL uptake fluorescence, 3 h;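 active = mean replicate inhibition of at least 70% and a set share of replicates each scoring 70 or more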;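 also: 0% = median of neutral control wells and 100% = median of positive control wells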
XiGFP reactiv = activators of inactive X chromosome reactivation, primary screen, imaging, XiGFP fibroblasts, GFP high-content imaging, set 2; activation, % at 7.58 µM; AID 743238, 2013; 360,000 tested, 0.055% active; XiGFP mouse fibroblasts, % GFP-positive cells imaging, 3 d; cells co-treated with 5-aza-dC sensitizer; scaled so ellipticine positive control = 100%;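 active = mean normalized replicate activation at least 10% and every replicate at or above 10%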;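 also: 0% = median of on-plate neutral control wells and 100% = ellipticine 6 µM median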
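System: 68-5-11 XiGFP fibroblast line; Timing: 3 days compound exposure; Compound dosing: one concentration, pinned; Benchmarks: positive control ellipticine, 6 µM final; Buffer or medium: DMEM containing 5-aza-dC.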
ARNT TACC3 PPI = disruptors of ARNT/TACC3 protein interaction, primary screen, biochemical, AlphaScreen, single concentration; Transforming acidic coiled-coil-containing protein 3 (Homo sapiens), Q9Y6A5; AlphaScreen His-ARNT PAS-B/GST-TACC3 binding, luminescence; TACC3 fragment carries E629A point mutation; inhibition, % at 9.99 µM; 390,000 tested, 0.66% active;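 active = mean inhibition of replicates at least 50% and at least half of replicates each reaching 50%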;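 also: 0% = complete ARNT plus TACC3 wells and 100% = ARNT alone without TACC3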
SR-BI uptake up = activators of SR-BI mediated DiI-HDL uptake, primary screen, ldlA[mSR-BI] CHO cells, DiI fluorescence | 3 h; 100 = double the neutral-control signal | activation, % at 12.5 µM | 320,000 tested, 0.096% active;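 active = mean replicate activation of at least 60% and every replicate at or above 60%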;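 also: 0% = median plate neutral-control signal and 100% = twice that signal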
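Assay system: CHO ldlA[mSR-BI] cells, LDL receptor-null, SR-BI overexpressing; medium: Ham's F12 with 0.5% BSA, HEPES 25 mM, pH 7.4; also added: DiI-HDL 10 µg/mL; timing: 3 h uptake period with compound, 37 °C; signal: DiI fluorescence, bottom read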
sPLA2-III inh = human group III sPLA2 inhibitors, primary screen, biochemical, QFRET, BODIPY PC-A2 liposome substrate; Group 3 secretory phospholipase A2 (Homo sapiens), Q9NZ20; QFRET BODIPY PC-A2 liposome hydrolysis, fluorescence; inhibition, % at 12.2 µM; 370,000 tested, 0.56% active; AID 743126, 2013;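 active = inhibition above mean plus 3 SD of compounds lying within the high and low control bounds, cut at about 19% in these data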;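 also: 0% = median of test compound wells and 100% = no enzyme DMSO wells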
Target sequence (Q9NZ20 whole entry, looked up): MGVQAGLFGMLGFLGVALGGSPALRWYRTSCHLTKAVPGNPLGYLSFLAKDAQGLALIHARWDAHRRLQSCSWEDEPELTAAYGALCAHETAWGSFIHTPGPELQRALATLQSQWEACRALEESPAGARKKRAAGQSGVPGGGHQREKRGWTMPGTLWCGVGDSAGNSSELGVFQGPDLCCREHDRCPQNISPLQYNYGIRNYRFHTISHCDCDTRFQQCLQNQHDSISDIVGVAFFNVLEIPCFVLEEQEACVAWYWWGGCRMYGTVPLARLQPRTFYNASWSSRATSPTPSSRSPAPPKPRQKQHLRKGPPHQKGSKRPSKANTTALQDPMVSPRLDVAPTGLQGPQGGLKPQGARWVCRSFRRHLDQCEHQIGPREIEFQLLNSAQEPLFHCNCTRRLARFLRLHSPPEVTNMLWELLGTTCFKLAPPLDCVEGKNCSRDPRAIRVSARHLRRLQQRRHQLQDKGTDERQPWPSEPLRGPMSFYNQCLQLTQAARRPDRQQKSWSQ
NSD2 inh = NSD2 histone methyltransferase inhibitors, primary screen, biochemical, AlphaScreen, single concentration, set 2. inhibition, % at 12.5 µM. 310,000 tested, 0.54% active. Histone-lysine N-methyltransferase NSD2 (Homo sapiens), O96028. NSD2 peptide methylation, 120 min; in the data active = inhibition above about 50%
sPLA2 confirm = human group III sPLA2 inhibitors, confirmation, biochemical, QFRET, triplicate. recombinant hGIII-sPLA2, BODIPY PC-A2 QFRET fluorescence. 2,000 tested, 34% active. shares compounds with sPLA2-III inh. inhibition, % at 12.2 µM;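 active = mean inhibition across triplicates above the hit cutoff set in the earlier primary screen, cut at about 19% in these data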;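 also: 0% = enzyme with DMSO and 100% = DMSO wells lacking enzyme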
BODIPY interf = 535nm fluorescence optical interference, confirmation, artefact control for HGIII-sPLA2 inhibitor project, biochemical, QFRET; shares compounds with sPLA2-III inh; BODIPY FL product fluorescence interference; 2,000 tested, 8.5% active; inhibition, % at 12.2 µM; AID 743282, 2014;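 active = average inhibition above the solvent-only control mean plus 3 SD, cut at about 6% in these data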;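 also: 0% = DMSO with substrate plus product and 100% = DMSO with substrate alone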
Numbers without * were called inactive.

Results for Cc1ccc(C)c(NC(=S)Nc2ncccc2C)c1 ?
SR-BI DiI inh: -1; XiGFP reactiv: 0; ARNT TACC3 PPI: 11; SR-BI uptake up: 1; sPLA2-III inh: 19*; sPLA2 confirm: 10; BODIPY interf: -8

How did CC(C)NC(=O)Nc1ccc2c(c1)CC(=O)N([C@@H](C)CO)C[C@H](C)[C@H](CN(C)Cc1ccc(Cl)c(Cl)c1)O2 do in these assays?
XiGFP reactiv: 0; ARNT TACC3 PPI: 0

Results for Cc1ccc(-c2noc(C3CCCN(C(=O)c4ccc(C(C)(C)C)cc4)C3)n2)o1 (configuration not stated) ?
SR-BI DiI inh: 12; XiGFP reactiv: 0; ARNT TACC3 PPI: -11; SR-BI uptake up: -12; sPLA2-III inh: -3; NSD2 inh: 9

How did COc1ccc(-n2c(SCC(=O)NNC(=S)Nc3ccc(C)cc3)nnc2-c2ccccc2)cc1 do in these assays?
sPLA2-III inh: 31*; NSD2 inh: 9; sPLA2 confirm: 18; BODIPY interf: -3

Results for CN(C)c1ccc2c(c1)[C@@H]1C[C@@H](CC(=O)N3CCCCC3)O[C@H](CO)[C@@H]1O2 ?
XiGFP reactiv: 0

How did C[C@H](NC(=O)C[C@H]1CC[C@@H]2[C@H](COC[C@@H](O)CN2Cc2cc(F)ccc2F)O1)c1ccccc1 do in these assays?
XiGFP reactiv: 0; ARNT TACC3 PPI: 0

What do the screens show for `Cc1cc(C(C#N)c2ccc(Cl)cc2)c(Cl)cc1NC(=O)c1cc(I)cc(I)c1O` (configuration not stated)?
SR-BI DiI inh: 20; XiGFP reactiv: 0; ARNT TACC3 PPI: -1; SR-BI uptake up: -20; sPLA2-III inh: -26

What do the screens show for `COc1cccc(C(=O)NNC(=O)c2ccc3ccccc3c2O)c1`?
SR-BI DiI inh: 108*; XiGFP reactiv: 0; ARNT TACC3 PPI: -6; SR-BI uptake up: -107; sPLA2-III inh: 25*; NSD2 inh: 7; sPLA2 confirm: 14; BODIPY interf: 0

How did Cc1oc2cc3oc(=O)c(CCC(=O)N(C)CC(=O)O)c(C)c3cc2c1C do in these assays?
SR-BI DiI inh: -54; XiGFP reactiv: 0; ARNT TACC3 PPI: 3; SR-BI uptake up: 54; sPLA2-III inh: 23*; NSD2 inh: 3; sPLA2 confirm: 6; BODIPY interf: -4

Results for c1ccc(C2(CN3CCNC[C@H]3Cc3cccc4ccccc34)CC2)cc1 ?
SR-BI DiI inh: -21; XiGFP reactiv: 0; ARNT TACC3 PPI: 30; SR-BI uptake up: 21; sPLA2-III inh: 23*; sPLA2 confirm: 6; BODIPY interf: -40

What do the screens show for `C=CCn1c(O)c(N=NC(=S)Nc2ccccc2F)c2ccccc21`?
SR-BI DiI inh: 16; XiGFP reactiv: 0; ARNT TACC3 PPI: -5; SR-BI uptake up: -16; sPLA2-III inh: 20*; NSD2 inh: 1; sPLA2 confirm: 32*; BODIPY interf: 13*

What do the screens show for `CC1(C)Oc2ccc(C#N)cc2[C@@H](N2CCCC2=O)[C@@H]1O`?
SR-BI DiI inh: -1; XiGFP reactiv: 0; ARNT TACC3 PPI: 3; SR-BI uptake up: 4; sPLA2-III inh: 21*; sPLA2 confirm: -3; BODIPY interf: -1

What do the screens show for `Cc1cccc(N(CC(=O)N2CCc3ccccc3C2)S(C)(=O)=O)c1C`?
SR-BI DiI inh: 21; XiGFP reactiv: 0; ARNT TACC3 PPI: -35; SR-BI uptake up: -21; sPLA2-III inh: -2; NSD2 inh: 0

How did COc1cc(/C=C(\C#N)c2nc3ccc(C)cc3[nH]2)c([N+](=O)[O-])cc1OC do in these assays?
SR-BI DiI inh: 48; ARNT TACC3 PPI: 23; SR-BI uptake up: -48; sPLA2-III inh: -11; NSD2 inh: 0

What do the screens show for `COc1ccc(Cl)cc1NC(=O)Nc1cn(C)nc1C`?
SR-BI DiI inh: 18; XiGFP reactiv: 0; ARNT TACC3 PPI: 3; SR-BI uptake up: -18; sPLA2-III inh: 2; NSD2 inh: -1

What do the screens show for `C/C(=N\OCc1nc2ccccc2c(=O)n1/N=C/c1cc(C)cc([N+](=O)[O-])c1O)c1ccccc1`?
SR-BI DiI inh: 1; XiGFP reactiv: 0; ARNT TACC3 PPI: -5; SR-BI uptake up: -1; sPLA2-III inh: 22*; NSD2 inh: 7; sPLA2 confirm: 33*; BODIPY interf: 8.8*

How did Cc1cc(C)c2nc(NNC(=O)c3ccc(S(=O)(=O)N4CCCC(C)C4)cc3)sc2c1 (configuration not stated) do in these assays?
SR-BI DiI inh: 115*; XiGFP reactiv: 0; ARNT TACC3 PPI: 19; SR-BI uptake up: -115; sPLA2-III inh: 36*; sPLA2 confirm: 46*; BODIPY interf: 6.5*

Results for CCOC(=O)C1(C)CCCCCN1C(=O)c1ccc(N(C)C)cc1 (configuration not stated) ?
XiGFP reactiv: 0; sPLA2-III inh: 19*; NSD2 inh: 3; sPLA2 confirm: -4; BODIPY interf: -8

Results for O=[N+]([O-])c1ccc(N/N=C/c2cccc(O)c2O)c(S(=O)(=O)N2CCOCC2)c1 ?
XiGFP reactiv: 2; ARNT TACC3 PPI: 1; sPLA2-III inh: 31*; sPLA2 confirm: 39*; BODIPY interf: 15*

How did O=[N+]([O-])c1ccc(-c2ccc(/C=N/Nc3nc(N4CCCCC4)nc(N4CCCCC4)n3)o2)cc1 do in these assays?
SR-BI DiI inh: inconclusive; XiGFP reactiv: 8; SR-BI uptake up: -77; sPLA2-III inh: -3; NSD2 inh: 2

How did NS(=O)(=O)c1ccc(N2N=C(c3ccccc3)CC2c2ccccc2Br)cc1 (configuration not stated) do in these assays?
SR-BI DiI inh: 45; XiGFP reactiv: 0; ARNT TACC3 PPI: -16; SR-BI uptake up: -45; sPLA2-III inh: -2

How did CC1=CC(=O)C(C(C)C)=C/C1=N\OS(=O)(=O)c1ccc(F)cc1 do in these assays?
sPLA2-III inh: 3

Results for O=C(c1ncn(Cc2ccccc2)c1C(=O)N1CCN(c2ccccc2)CC1)N1CCN(c2ccccc2)CC1 ?
SR-BI DiI inh: -7; XiGFP reactiv: 0; ARNT TACC3 PPI: 7; SR-BI uptake up: 7; sPLA2-III inh: -2

Results for CNc1ccc(C(=O)OCC(=O)NCc2ccc3c(c2)OCO3)cc1[N+](=O)[O-] ?
SR-BI DiI inh: -15; XiGFP reactiv: 0; ARNT TACC3 PPI: 0; SR-BI uptake up: 15; sPLA2-III inh: 4; NSD2 inh: 1

Screening data (PubChem)
